Experiment [1] has as its system Mus musculus. Nature of the experiment: Compound was evaluated for the anticancer activity against M5076 sarcoma in vivo in mouse at a dosage of 100 mg/kg and percent treated/control was reported. Format: functional.
The subject of experiment [2] is Mus musculus. Nature of the experiment: Compound was evaluated for the anticancer activity against M5076 sarcoma in vivo in mouse at a dosage of 12.5 mg/kg and percent treated/control was reported. Format: functional.
The test system of experiment [3] is Mus musculus. Nature of the experiment: Compound was evaluated for the anticancer activity against M5076 sarcoma in vivo in mouse at a dosage of 25 mg/kg and percent treated/control was reported. The format is functional.
Experiment [4] relates to Mus musculus. Nature of the experiment: Compound was evaluated for the anticancer activity against M5076 sarcoma in vivo in mouse at a dosage of 50 mg/kg and percent treated/control was reported. The format is functional.
Experiment [5] has as its system Mus musculus. Nature of the experiment: Compound was evaluated for the anticancer activity against M5076 sarcoma in vivo in mouse at a dosage of 6.25 mg/kg and percent treated/control was reported. Format: functional.
The test system of experiment [6] is Mus musculus. Nature of the experiment: Compound was evaluated for the anticancer activity against M5076 sarcoma in vivo in mouse at a dosage of 100 mg/kg and the weight difference was measured. Format: functional.
Experiment [7] relates to Mus musculus. Nature of the experiment: Compound was evaluated for the anticancer activity against M5076 sarcoma in vivo in mouse at a dosage of 12.5 mg/kg. Format: functional.
Experiment [8] has as its system Mus musculus. Nature of the experiment: Compound was evaluated for the anticancer activity against M5076 sarcoma in vivo in mouse at a dosage of 200 mg/kg and the weight difference was measured. The format is functional.
In experiment [9] the test system is Mus musculus. Nature of the experiment: Compound was evaluated for the anticancer activity against M5076 sarcoma in vivo in mouse at a dosage of 25 mg/kg and the weight difference was measured. The format is functional.
Experiment [10] deals with Mus musculus. Nature of the experiment: Compound was evaluated for the anticancer activity against M5076 sarcoma in vivo in mouse at a dosage of 6.25 mg/kg and the weight difference was measured. Format: functional.
Experiment [11] relates to Mus musculus. Nature of the experiment: Compound was evaluated for the anticancer activity against M5076 sarcoma in mouse at a dosage of 400 mg/kg, survivals were reported. Format: functional.
The test system of experiment [12] is Mus musculus. Nature of the experiment: Compound was evaluated for the anticancer activity against M5076 sarcoma in vivo in mouse at a dosage of 100 mg/kg, survivals were reported. Format: functional.
Experiment [13] has as its system Mus musculus. Nature of the experiment: Compound was evaluated for the anticancer activity against M5076 sarcoma in vivo in mouse at a dosage of 12.5 mg/kg, survivals were reported. Format: functional.
Experiment [14] deals with Mus musculus. Nature of the experiment: Compound was evaluated for the anticancer activity against M5076 sarcoma in vivo in mouse at a dosage of 200 mg/kg, survivals were reported. Format: functional.
The subject of experiment [15] is Mus musculus. Nature of the experiment: Compound was evaluated for the anticancer activity against M5076 sarcoma in vivo in mouse at a dosage of 25 mg/kg, survivals were reported. Format: functional.
In experiment [16] the test system is Mus musculus. Nature of the experiment: Compound was evaluated for the anticancer activity against M5076 sarcoma in vivo in mouse at a dosage of 50 mg/kg, survivals were reported. Format: functional.
For experiment [17], the system named is Mus musculus. Nature of the experiment: Compound was evaluated for the anticancer activity against M5076 sarcoma in vivo in mouse at a dosage of 6.25 mg/kg, survivals were reported. Format: functional.
In experiment [18] the test system is Mus musculus. Nature of the experiment: Compound was evaluated for the anticancer activity against M5076 sarcoma in vivo in mouse at a dosage of 50 mg/kg and the weight difference was measured. The format is functional.
Experiment [19] is described as follows: Compound was evaluated for its cytotoxic activity in vitro KB cell culture system derived from human epidermoid carcinoma. Format: functional. To be noted: read-out: ED50 (the source's name).
For experiment [20], the system named is Mus musculus. Nature of the experiment: Compound was evaluated for the anticancer activity against P388 lymphocytic leukemia in vivo in mouse at a dosage of 12.5 mg/kg and percent treated/control was reported. Format: functional.
The subject of experiment [21] is Mus musculus. Nature of the experiment: Compound was evaluated for the anticancer activity against P388 lymphocytic leukemia in vivo in mouse at a dosage of 25 mg/kg and percent treated/control was reported. Format: functional.
Experiment [22] deals with Mus musculus. Nature of the experiment: Compound was evaluated for the anticancer activity against P388 lymphocytic leukemia in vivo in mouse at a dosage of 50 mg/kg and percent treated/control was reported. The format is functional.
In experiment [23] the test system is Mus musculus. Nature of the experiment: Compound was evaluated for the anticancer activity against P388 lymphocytic leukemia in vivo in mouse at a dosage of 25 mg/kg and the weight difference was measured. The format is functional.
Experiment [24] concerns Mus musculus. Nature of the experiment: Compound was evaluated for the anticancer activity against P388 lymphocytic leukemia in vivo in mouse at a dosage of 50 mg/kg and the weight difference was measured. The format is functional.
Experiment [25] has as its system Mus musculus. Nature of the experiment: Compound was evaluated for the anticancer activity against P388 lymphocytic leukemia in vivo in mouse at a dosage of 12.5 mg/kg and the weight difference was measured. The format is functional.
Experiment [26] concerns Mus musculus. Nature of the experiment: Compound was evaluated for the anticancer activity against P388 lymphocytic leukemia in vivo in mouse at a dosage of 12.5 mg/kg. The survivals were reported. The format is functional.
The test system of experiment [27] is Mus musculus. Nature of the experiment: Compound was evaluated for the anticancer activity against P388 lymphocytic leukemia in vivo in mouse at a dosage of 25 mg/kg. The survivals were reported. The format is functional.
Experiment [28] deals with Mus musculus. Nature of the experiment: Compound was evaluated for the anticancer activity against P388 lymphocytic leukemia in vivo in mouse at a dosage of 50 mg/kg, survivals were reported. The format is functional.
Experiment [29] concerns Mus musculus. Nature of the experiment: Compound was evaluated for the anticancer activity against P388 lymphocytic leukemia in vivo in mouse at a dosage of 200 mg/kg and percent treated/control was reported. Format: functional.
Experiment [30] relates to Mus musculus. Nature of the experiment: Compound was evaluated for the anticancer activity against P388 lymphocytic leukemia in vivo in mouse at a dosage of 100 mg/kg and percent treated/control was reported. The format is functional.
The subject of experiment [31] is Mus musculus. Nature of the experiment: Compound was evaluated for the anticancer activity against P388 lymphocytic leukemia in vivo in mouse at a dosage of 100 mg/kg and the weight difference was measured. The format is functional.
For experiment [32], the system named is Mus musculus. Nature of the experiment: Compound was evaluated for the anticancer activity against P388 lymphocytic leukemia in vivo in mouse at a dosage of 200 mg/kg and the weight difference was measured. The format is functional.
Experiment [33] has as its system Mus musculus. Nature of the experiment: Compound was evaluated for the anticancer activity against P388 lymphocytic leukemia in vivo in mouse at a dosage of 400 mg/kg and the weight difference was measured. The format is functional.
In experiment [34] the test system is Mus musculus. Nature of the experiment: Compound was evaluated for the anticancer activity against P388 lymphocytic leukemia in vivo in mouse at a dosage of 400 mg/kg and percent treated/control was reported. The format is functional.
Experiment [35] deals with Mus musculus. Nature of the experiment: Compound was evaluated for the anticancer activity against P388 lymphocytic leukemia in vivo in mouse at a dosage of 100 mg/kg. The survivals were reported. Format: functional.
Experiment [36] concerns Mus musculus. Nature of the experiment: Compound was evaluated for the anticancer activity against P388 lymphocytic leukemia in vivo in mouse at a dosage of 200 mg/kg. The survivals were reported. Format: functional.
Experiment [37] deals with Mus musculus. Nature of the experiment: Compound was evaluated for the anticancer activity against P388 lymphocytic leukemia in vivo in mouse at a dosage of 400 mg/kg. The survivals were reported. The format is functional.
The test system of experiment [38] is Mus musculus. Nature of the experiment: Compound was evaluated for the anticancer activity against P388 lymphocytic leukemia in vivo in mouse at a dosage of 100 mg/kg. The format is functional.
Experiment [39] deals with Mus musculus. Nature of the experiment: Compound was evaluated for the anticancer activity against P388 lymphocytic leukemia in vivo in mouse at a dosage of 200 mg/kg, survivals were reported. The format is functional.
Experiment [40] has as its system Mus musculus. Nature of the experiment: Compound was evaluated for the anticancer activity against P388 lymphocytic leukemia in vivo in mouse at a dosage of 50 mg/kg. The survivals were reported. Format: functional.
Experiment [41] is described as follows: Compound was evaluated for its cytotoxic activity in vitro KB cell culture system. The settings on record: Homo sapiens, read-out: ED50 (the source's name). The format is functional. A digest of the protocol: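 Cytotoxicity was measured in cultured KB human cancer cells and reported as ED50 values.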
For the next experiment, the system named is L1210. Nature of the experiment: Activity against L1210 was reported. The format is functional, Mus musculus.

The results in this text go back to ChEMBL document CHEMBL1122912, “Synthesis and antitumor activity of structural analogues of the anticancer benzophenanthridine alkaloid fagaronine chloride” (1985).

Where only a bound is given, the exact number is not on record here.

In the case of `COc1cc2c[n+](C)c3c(c2cc1OC)Cc1cc2c(cc1-3)OCO2.[Cl-]`, the T/C with Mus musculus [1] is listed as 137%; in the experiment on Mus musculus [2], 109%; in the experiment with Mus musculus [3], 113%; in the experiment on Mus musculus [4], 107%; with Mus musculus [5], 115%. Moreover, the Weight difference in the experiment with Mus musculus [6] is -4.4; in the experiment with Mus musculus [7], -0.2; in the experiment on Mus musculus [8], -7.2; with Mus musculus [9], -0.3; in the experiment on Mus musculus [10], -0.8; with Mus musculus [18], -2. Moreover, the Survival came to 0 in the experiment with Mus musculus [11]; 9 in the experiment on Mus musculus [12]; 10 in the experiment on Mus musculus [13]; 6 in the experiment with Mus musculus [14]; 10 with Mus musculus [15]; 9 in the experiment with Mus musculus [16]. This molecule registered a Survival with Mus musculus [17] of 10.

For the molecule `COc1cc2c(cc1O)Cc1c-2[n+](C)cc2cc(OC)c(OC)cc12.[Cl-]`, in experiment [19], the EC50 was 0.03 µg/mL. Besides, the T/C in the experiment with Mus musculus [20] is 130%; in the experiment on Mus musculus [21], 138%; in the experiment on Mus musculus [22] it was 149%. The Weight difference in the experiment on Mus musculus [23] is -0.1; in the experiment with Mus musculus [24], -0.4; with Mus musculus [25], 0.1. Moreover, the Survival with Mus musculus [26] was determined as 5; in the experiment on Mus musculus [27] it was 6; in the experiment on Mus musculus [28], 6.

Consider `COc1cc2c[n+](C)c3c(c2cc1OC)Cc1c-3ccc(O)c1OC.[Cl-]`, for which, in experiment [19], the EC50 amounted to 0.4 µg/mL. In addition, the T/C in the experiment with Mus musculus [29] turned out to be 134%; with Mus musculus [30], 116%; in the experiment on Mus musculus [34] it was 137%. Moreover, the Weight change in the experiment on Mus musculus [31] was 0.2; with Mus musculus [32], -0.2; in the experiment with Mus musculus [33] it was -1.5. Also, the Survival in the experiment on Mus musculus [35], with Mus musculus [36] and with Mus musculus [37] was 6 each time.

Turning to `COc1cc2c[n+](C)c3c(c2cc1OC)Cc1c-3ccc(OS(C)(=O)=O)c1OC.[Cl-]`, in [19], the EC50 was found to be 0.1 µg/mL.

Turning to `COc1cc2c[n+](C)c3c(c2cc1OC)Cc1cc(OS(C)(=O)=O)c(OC)cc1-3.[Cl-]`, the EC50 in experiment [19] was found to be 0.01 µg/mL. Also, the T/C with Mus musculus [29] amounted to 145%; in the experiment with Mus musculus [30], 137%; with Mus musculus [21], 128%; with Mus musculus [22] it was 136%. Also, the Weight difference is -2.1 in the experiment on Mus musculus [31], -3.6 in the experiment on Mus musculus [32], -1.3 in the experiment with Mus musculus [23] and -0.6 with Mus musculus [24]. The Survival is listed as 6 with Mus musculus [38], 5 with Mus musculus [39], 6 in the experiment with Mus musculus [27] and 6 with Mus musculus [40].

With `COc1cc2cc(-c3ccc(OC(C)C)c(OC)c3)[n+](C)cc2cc1OC.[Cl-]`, the EC50 in [19] was greater than 100 µg/mL.

With `COc1cc2cc(-c3ccc4c(c3)OCO4)[n+](C)cc2cc1OC.[Cl-]`, the EC50 in [41] amounted to 0.005 µg/mL.

`COc1cc2c[n+](C)c3c4cc5c(cc4ccc3c2cc1OC)OCO5.[Cl-]` [NITIDINE CHLORIDE] registered a T/C with L1210 of 136.
